SKN-1 block – C. elegans SKN-1 inhibition | C. elegans VP596 Pgst-4::GFP/RFP ratio, acrylamide-induced, 24 h | inhibition, % at 21.8 µM | 360,000 tested, 0.49% active;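 active = interference check ratio from 0.5 to 1.5 plus GFP to RFP signal ratio inhibition reaching or exceeding a fixed threshold, cut at about 30% in these data, passing the limit was not always enough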
MT1-MMP act inh – MT1-MMP (human) activation inhibition; P50281; HT1080 RFP-PRO-GFP cells, GFP/RFP ratio fluorescence, overnight; percent of plate control window, DMSO zero; GFP/RFP ratio change, % at 20 µM; 360,000 tested, 0.061% active; AID 651647;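 active = GFP/RFP ratio change of at least 30% with cell ATP level not reduced by more than half and red fluorescence within 50% of control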
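Assay system – RFP-PRO-GFP reporter HT1080 cells · Compound dosing – single dose of 20 µM compound, 1% DMSO final · Incubation – overnight compound exposure at 37 °C · Measure – GFP/RFP fluorescence ratio · Benchmarks – DMSO wells and RFP-L50D-GFP cells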
ATG4B inhibitor – inhibitors of human ATG4B cysteine protease; Q9Y4P1; ATG4B cleavage of LC3-PLA2, NBD-HPC fluorescence, 1 h; inhibition, % at 8.33 µM; 340,000 tested, 0.51% active; AID 504462; in the data active = inhibition above about 40%
Target sequence (Q9Y4P1 whole entry, looked up): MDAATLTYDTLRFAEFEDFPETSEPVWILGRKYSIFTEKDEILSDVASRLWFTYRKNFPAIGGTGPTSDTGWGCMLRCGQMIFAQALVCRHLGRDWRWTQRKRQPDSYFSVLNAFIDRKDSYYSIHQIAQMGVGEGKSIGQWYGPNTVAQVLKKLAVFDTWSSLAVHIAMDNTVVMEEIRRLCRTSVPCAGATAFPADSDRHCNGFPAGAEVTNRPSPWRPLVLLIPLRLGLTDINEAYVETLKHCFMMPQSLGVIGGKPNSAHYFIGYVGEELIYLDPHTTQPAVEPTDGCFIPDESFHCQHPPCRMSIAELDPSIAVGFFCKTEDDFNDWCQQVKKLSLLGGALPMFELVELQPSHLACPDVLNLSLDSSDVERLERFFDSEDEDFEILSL
MPTP block – blocks calcium-induced mitochondrial swelling; inhibition, % at 10 µM; 360,000 tested, 1.4% active; isolated mouse mitochondria, Ca2+ swelling absorbance, 30 min;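 active = inhibition of 50% or more, scaled per plate between neutral and stimulator controls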;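 note: 0% = DMSO wells given calcium and 100% = 1 mM EGTA wells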
Rh123 counter – Rhodamine 123 counter-screen of mitochondrial pore hits; inhibition, % at 10 µM; isolated mitochondria, membrane potential, Rhodamine 123 fluorescence; shares compounds with MPTP block; 5,000 tested, 78% active; AID 624504; in the data active = inhibition above about 22%;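 note: 0% = DMSO vehicle and 100% = positive control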
MPTP swell DR – MPTP inhibition, dose response swelling confirmation; IC50, µM; shares compounds with MPTP block; isolated mitochondria swelling, absorbance; 780 tested, 58% active; in the data active = IC50 below about 20 µM
MPTP counter DR – counter-screen for mitochondrial permeability transition pore inhibitors, dose response. 780 tested, 49% active. shares compounds with MPTP block. isolated mitochondria counterscreen, fluorescence read-out. IC50, µM; in the data active = IC50 below about 80 µM
The depositor's hits bear a star; i = inactive; . = no result shown; ! = repeats disagree. Sampled rows, rich in hits. Any-hit rate of the full collection: about 2.3%.

SMILES	SKN-1 block	MT1-MMP act inh	ATG4B inhibitor	MPTP block	Rh123 counter	others
O=C(Cc1cccs1)Nc1cccc(-c2nc3cc4ccccc4cc3[nH]2)c1	6	13	10	90*	37*
O=C(c1cc(COc2cccc(C(F)(F)F)c2)on1)N1CCC(c2ccncc2)CC1	5	13	-12	97*	99*
Cc1cc(Cl)c(S(=O)(=O)N2CCSCC2)cc1OCC(=O)NC1CCCCC1	26	-2	-3	86*	85*
CCCCCCCCCCCC(=O)c1c(O)cccc1O	8	-1	4	66*	56*
O=C(Nc1cc2c3c(c1)CC(=O)N3CCC2)c1ccccc1Br	0	1	-5	-1	.
COc1ccc(NS(=O)(=O)c2cccc(NC(=O)CCS(=O)(=O)c3ccccc3)c2)cc1	4	2	-10	55*	16	MPTP swell DR=>100;MPTP counter DR=57*
O=C(Nc1cccc(Cl)c1)Nc1nc(-c2ccc(Cl)cc2)cs1	-30	-13	2	92*	94*
CCCCn1cnc2sc(-c3ccccc3)cc2c1=O	18	3	1	-2	.
Cc1nnsc1SCCNC(=O)Nc1ccc(Cl)cc1	3	0	1	88*	90*
Cc1nc2ccc(NS(=O)(=O)c3ccc(C)c(C)c3)cc2s1	18	1	-7	96*	94*
CN(C)c1ccc(C=c2c3ccccc3n3c2cc(-c2ccc(Cl)cc2)[n+]3C)cc1	59	46	15	22	.
CCCn1c(CN2CCN(c3cccc(Cl)c3)CC2)nc2c1c(=O)n(C)c(=O)n2C	5	-4	-8	78*	80*
Oc1cccc2c(NC(=S)Nc3ccc(SC(F)F)cc3)cccc12	4	-26	-17	88*	88*
O=C(NC(NC(=S)N1CCOCC1)C(Cl)(Cl)Cl)c1ccc(Cl)cc1 (stereo unspecified)	6	-6	-6	67*	83*
C=CCN(C(=O)CNC(=O)c1ccco1)C(C(=O)NC1CCCC1)c1ccc(OC)cc1 (stereo unspecified)	8	-1	7	1	.
CC(=O)CCc1ccc(OCC(O)CNCCOc2ccc(C)cc2)cc1 (stereo unspecified)	23	0	-3	74*	-9	MPTP swell DR=i;MPTP counter DR=>80
CC(=O)c1sc(Nc2nc3ccc(F)cc3s2)nc1C	0	-7	3	71*	63*
CN(C)c1ccc(C=Cc2nccc3ccccc23)cc1	48	11	.	0	.
CC(Cc1cccs1)NC(=S)Nc1ccc(Cl)cc1 (stereo unspecified)	-1	7	2	83*	95*
C=CCNc1nc(C(=O)OCC(=O)c2ccc(Cl)cc2)cs1	-7	-1	-5	-1	.
O=C(Nc1ccccc1)Nc1ccc2c(c1)CCC2	-11	2	-8	23	.
O=C1c2cc(Cl)ccc2OC2(CCNCC2)C12CC(c1ccc(Cl)cc1)=NO2 (stereo unspecified)	8	0	-1	6	.
COc1ccc(S(=O)(=O)NCc2ccc(F)cc2)cc1OC	-25	3	-1	-2	.
Clc1cccc(Cl)c1/C=C/c1nc2ccccc2[nH]1	23	-2	33	95*	82*
Cc1cc(Cl)c(S(=O)(=O)NC2CCCC2)cc1OCC(=O)NC1CCCCC1	-9	-12	-8	80*	72*
SMILES	SKN-1 block	MT1-MMP act inh	ATG4B inhibitor	MPTP block	Rh123 counter	others
COc1ccc(NC(=O)C2Cc3c(-c4ccc(NC(C)=O)cc4)ccnc3O2)cc1OC (stereo unspecified)	1	-5	.	0	.
COc1cccc(OCCNC(=O)c2cc([N+](=O)[O-])cc([N+](=O)[O-])c2)c1	-5	5	-1	0	.
Cc1sc2ncnc(N3CCN(S(=O)(=O)c4ccccc4)CC3)c2c1C	14	-12	3	94*	89*
CC(OC(=O)C1=COCCO1)C(=O)Nc1ncc(Cl)cc1Cl (stereo unspecified)	-12	0	5	-1	.
Cc1ccc(-n2nnnc2SCC(=O)N2CC(=O)Nc3ccccc32)cc1	0	2	-3	4	.
S=C(Nc1ccccc1)Nc1cccc(Br)c1	21	-1	6	90*	102*
CCCCc1ccc(NC(=O)Nc2cccnc2)cc1	-3	4	-9	38	.
O=C(CC1NCCc2ccccc21)Nc1ccc(Cl)cc1 (stereo unspecified)	-1	0	8	61*	0	MPTP swell DR=9.1*;MPTP counter DR=>80
Cc1ccc(S(=O)(=O)C(C#N)c2nc3ccccc3nc2N2CC(C)OC(C)C2)cc1C (stereo unspecified)	-6	-8	0	44	.
O=C(Cc1csc(NC(=O)Nc2cccc(Cl)c2)n1)NC1CCCC1	9	7	0	79*	73*
Cc1ccc(C(=S)NCS(=O)(=O)c2ccc(C)cc2)cc1	-10	-1	-3	-1	.
CC(=O)c1cccc(S(=O)(=O)Nc2ccc3nc(C)sc3c2)c1	-7	0	6	91*	57*
Cc1ccc(NC(=O)Cc2nn(C)c(=O)c3ccccc23)cc1F	18	-2	-4	59*	80*
S=C(NCCc1ccccc1)Nc1cnc2ccccc2c1	8	-5	-13	77*	78*
CN1CCN(c2ccccc2NC(=O)C(Cc2ccccc2)n2cccc2)CC1 (stereo unspecified)	-7	0	-9	81*	-12	MPTP swell DR=i;MPTP counter DR=>80
Cc1cccc(NC(=S)NC(NC(=O)OCc2ccccc2)C(Cl)(Cl)Cl)c1 (stereo unspecified)	3	5	11	74*	80*
COc1cccc2c1O/C(=N\O)C(C(=O)Nc1cccc(Br)c1)C2 (stereo unspecified)	-11	-3	-11	1	.
O=C(OCC1OC(n2ccc(=O)[nH]c2=O)C2OC12)c1ccccc1 (stereo unspecified)	-2	2	-4	0	.
O=C(NC(=S)N(Cc1ccccc1)Cc1ccccc1)c1ccccc1F	-14	11	12	1	.
COc1ccc(CCNc2nc(C)nc3c2nnn3Cc2ccccc2)cc1	10	0	3	0	.
O=C(COc1ccccc1Br)Nc1ccc2c(c1)OCCCO2	18	0	0	2	.
CC(C)(C)c1ccc(S(=O)(=O)/N=C2\C=C(NS(=O)(=O)c3ccccc3)C(=O)c3ccccc32)cc1	9	10	15	99*	25*
COc1ccc(CCNc2ncnc3sccc23)cc1OC	-4	-6	-8	95*	80*
COc1ccc(NC(=O)c2cccc(S(=O)(=O)Nc3ccc(Br)cc3)c2)cn1	-6	-8	-9	97*	80*
COc1ccc(CNC(=O)C[C@@H]2C[C@H]3c4cc(NC(=O)NC5CCCC5)ccc4O[C@H]3[C@H](CO)O2)cc1	-11	1	.	0	.
OCCN1CCN(CCCN2c3ccccc3Sc3ccc(C(F)(F)F)cc32)CC1	4	-4	-6	86*	-18
O=C(O)c1nn(-c2ccc(F)cc2)ccc1=O	1	3	-2	2	.
Cc1ccc2c(c1)c1c(n2CC(O)CNC(C)(C)C)CCCC1 (stereo unspecified)	-8	-6	-6	70*	-18	MPTP swell DR=13*;MPTP counter DR=>80
